Assay results from different studies.
Sample: plasma
Route: intravenous

C[C@H]1CN(CC2CCN(c3ccc(C4CCC(=O)NC4=O)cc3F)CC2)CC[C@H]1NS(=O)(=O)c1ccc(Nc2ncc(C(F)(F)F)c(N3CCC[C@](C)(O)C3)n2)c(F)c1 (stereo partly drawn)  Vd (rat; 2 mg/kg): 7 L/kg
C[C@H]1Oc2cc(cnc2N)-c2c(nn(C)c2C#N)CN(C)C(=O)c2ccc(F)cc21  Vd (Sprague-Dawley rat; 1 mg/kg; single dose): 2 L/kg
Cc1cc(S(=O)(=O)N[C@]2(C)C[C@@H](N3CCN(CC4CCN(c5ccc6c(c5F)n(C)c(=O)n6C5CCC(=O)NC5=O)CC4)CC3)C2)ccc1Nc1ncc(C(F)(F)F)c(N2CCC[C@](C)(O)C2)n1 (stereo partly drawn)  Vd (rat; 2 mg/kg): 7 L/kg
CCONC(=O)N1CCC[C@H](C(=O)NCc2nc(-c3ccc(C#N)cc3)cs2)C1  Vd (male Sprague-Dawley rat; 1 mg/kg): 0.45 L/kg
Cc1nc(Nc2ncc(C(=O)Nc3c(C)cccc3Cl)s2)cc(N2CCN(CCO)CC2)n1  Vd (male Sprague-Dawley rat; 1 mg/kg): 2.8 L/kg
Cc1cc(S(=O)(=O)N[C@H]2CC[C@H](CN3CCN(c4cccc(NC5CCC(=O)NC5=O)c4)CC3)CC2)ccc1Nc1ncc(C(F)(F)F)c(N2CCC[C@](C)(O)C2)n1 (stereo partly drawn)  Vd (rat; 2 mg/kg): 10 L/kg
COCC(=O)N1CCC[C@H](C(=O)NCc2nc(-c3ccccc3)cs2)C1  Vd (male Sprague-Dawley rat; 1 mg/kg): 0.18 L/kg
Cc1nc(Nc2ncc(C(=O)Nc3c(C)cccc3Cl)s2)cc(N2CC[C@H](O)C2)n1  Vd (male Sprague-Dawley rat; 1 mg/kg; single dose): 0.9 L/kg
COc1ccc(N(Cc2csc(-c3ccccc3)n2)C(=O)CCCCCC(=O)NO)cc1  Vd (female Sprague-Dawley rat; 5 mg/kg): 441 L/kg
CCOCC(=O)N1CCC[C@H](C(=O)NCc2nc(-c3ccc(C#N)nc3)cs2)C1  Vd (male Sprague-Dawley rat; 1 mg/kg): 0.43 L/kg
Cc1nc(Nc2ncc(C(=O)Nc3c(C)cccc3Cl)s2)cc(N2CC[C@H](N)C2)n1  Vd (male Sprague-Dawley rat; 1 mg/kg): 16.4 L/kg
Cc1cc(S(=O)(=O)N[C@H]2CC[C@H](N3CCN(CC4CCN(c5cccc6c5n(C)c(=O)n6C5CCC(=O)NC5=O)CC4)CC3)CC2)ccc1Nc1ncc(C(F)(F)F)c(N2CCC[C@](C)(O)C2)n1 (stereo partly drawn)  Vd (rat; 2 mg/kg): 10 L/kg
CCOCC(=O)N1CCC[C@H](C(=O)NCc2nc(-c3ccc(C)nc3)cs2)C1  Vd (male Sprague-Dawley rat; 1 mg/kg): 0.3 L/kg
Cn1c(=O)c2[nH]cnc2n(C)c1=O  Vd (male Sprague-Dawley rat; 11.25 mg/kg): 2.39 L/kg
Cc1cc(S(=O)(=O)N[C@H]2CC[C@H](CN3CCN(c4ccc(C5CCC(=O)NC5=O)c(Cl)c4)CC3)CC2)ccc1Nc1ncc(C(F)(F)F)c(N2CCC[C@](C)(O)C2)n1 (stereo partly drawn)  Vd (rat; 2 mg/kg): 3 L/kg
